Data published in ChEMBL document CHEMBL5154772, “Biological Investigation of a Water-Soluble Isoginkgetin-Phosphate Analogue, Targeting the Spliceosome with In Vivo Antitumor Activity” (J Med Chem, 2022).
Activity calls are given as the source filed them. No cut-off for these calls is given here.

Tests used:
[1] = AUC(0 to t) in Beagle dog at 26.76 mg/kg, iv administered as single dose measured up to 24 hrs; assay type: ADME, organism-based, Canis lupus familiaris; design: dose 26.76 mg/kg, time < 24 hrs, route iv; details: in vivo
How it was run: (§1)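 Single intravenous dose. Mice were male C57BL/6J, 12 per route; tail-vein blood was collected under sodium heparin, with 3 mice sampled at each pair of times (0.083/2, 0.25/4, 0.5/8, 1/24 h). Dogs were male beagles (n=3); jugular blood was collected under K2 EDTA predose and at 0.083, 0.25, 0.5, 1, 2, 4, 6, 8 and 24 h. Plasma was prepared from the samples.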

[2] = AUCextra in C57BL/6J mouse at 9.103 mg/kg, ip administered as single dose measured up to 24 hrs; assay type: ADME, organism-based; details: in vivo
How it was run: (§2)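 Single intraperitoneal dose in male C57BL/6J mice (12 per route). Tail-vein blood was collected under sodium heparin for plasma, with 3 mice sampled at each pair of times: 0.083/2, 0.25/4, 0.5/8 and 1/24 h. F denotes bioavailability.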

[3] = Toxicity in C57BL/6 mouse assessed as change in body weight at 100 mg/kg, ip administered as single dose and measured after 15 days (reference value: 23.5 to 24.2 g); assay type: organism-based; details: in vivo, 360 h, time 15 day
How it was run: (§3)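 Female C57BL/6 mice given one IP injection of 100 µL, at 50, 100, 250 or 500 mg/kg in sterile PBS, two mice per dose; PBS-injected controls. Behaviour checked right after and at 30 min. Body weight recorded every 2–3 days for 15 days, then liver, spleen and kidneys weighed.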

[4] = Toxicity in C57BL/6 mouse assessed as change in liver weight at 50 mg/kg, ip administered as single dose and measured after 15 days (reference value: 1.2 to 1.3 g); assay type: organism-based; details: in vivo, 360 h, time 15 day; how it was run: as §3
[5] = Toxicity in C57BL/6 mouse assessed as change in liver weight at 500 mg/kg, ip administered as single dose and measured after 15 days (reference value: 1.2 to 1.3 g); assay type: organism-based; details: in vivo, 360 h, time 15 day; how it was run: as §3
[6] = Antitumour activity against mouse wild type MCA-205 cells implanted in C57BL/6 mouse assessed as tumor size by measuring cell killing pretreatment at 2.5 mg/kg, iv administered starting from day 7 post inoculation at five days interval upto 17 days relative to control; assay type: functional; details: time <= 17 day
How it was run: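 Female C57BL/6 mice (6 weeks old) given subcutaneous MCA205 WT fibrosarcoma in the right flank. 2.5 mg/kg given intravenously on days 7, 12 and 17 after inoculation; untreated controls. Tumour area recorded every 3–4 days until ethical endpoints, then tumour size at killing. Groups compared by one-way ANOVA.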

[7] = Antiproliferative activity against mouse MCA-205 cells assessed as decrease in cell viability at 10 uM measured after 72 hrs by MTT based colorimetric assay; assay type: functional
[8] = Metabolic stability in mouse liver microsomes assessed as parent compound remaining incubated for 45 mins in presence of NADPH by HPLC-MS/MS analysis; assay type: ADME, Microsome; details: read-out: Stability
How it was run: (§4)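 Incubation with mouse or human liver microsomes for 45 min, with or without NADPH. Remaining parent compound was quantified over time by HPLC-MS/MS and expressed as % remaining; intrinsic clearance is given in μL/min/mg protein.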

[9] = Metabolic stability in mouse liver microsomes assessed as parent compound remaining incubated for 45 mins in absence of NADPH by HPLC-MS/MS analysis; assay type: ADME, Microsome; details: read-out: Stability; how it was run: as §4
[10] = Metabolic stability in mouse liver microsomes assessed as intrinsic clearance incubated for 45 mins by HPLC-MS/MS analysis; assay type: ADME, Microsome; details: read-out: CLH; how it was run: as §4
[11] = Metabolic stability in human liver microsomes assessed as intrinsic clearance incubated for 45 mins by HPLC-MS/MS analysis; assay type: ADME, Microsome; details: read-out: CLH; how it was run: as §4
[12] = Stability in mouse plasma assessed as compound remaining incubated up to 2 hrs by HPLC-MS/MS analysis; assay type: ADME, cell-free; details: read-out: Stability
How it was run: (§5)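 Incubation in mouse or human plasma for up to 2 h, with compound remaining expressed as a percentage.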

[13] = Stability in human plasma assessed as compound remaining incubated up to 2 hrs by HPLC-MS/MS analysis; assay type: ADME, cell-free; details: read-out: Stability; how it was run: as §5
[14] = Plasma protein binding in human at 2 uM by rapid equilibrium dialysis based LC-MS/MS analysis; assay type: ADME, cell-free; details: read-out: PPB (converted)
How it was run: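 Binding was measured at 2 μM in triplicate by rapid equilibrium dialysis (8K MWCO). Quantification was by UPLC-MS/MS on a phenyl column in positive ESI MRM mode (m/z 727>567), with an ammonium formate pH 5 / 1,5-DMHA mobile phase at 50 °C. Both unbound fraction (fu) and % bound are reported.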

[15] = target: Beta-1 adrenergic receptor (Homo sapiens) (UniProt P08588); experiment: Antagonist activity at ADRB1 (unknown origin) at 10 uM; assay type: functional; design: scale not given: the % may be the effect or the level left
Sequence of Beta-1 adrenergic receptor (Homo sapiens) (P08588 whole entry, looked up): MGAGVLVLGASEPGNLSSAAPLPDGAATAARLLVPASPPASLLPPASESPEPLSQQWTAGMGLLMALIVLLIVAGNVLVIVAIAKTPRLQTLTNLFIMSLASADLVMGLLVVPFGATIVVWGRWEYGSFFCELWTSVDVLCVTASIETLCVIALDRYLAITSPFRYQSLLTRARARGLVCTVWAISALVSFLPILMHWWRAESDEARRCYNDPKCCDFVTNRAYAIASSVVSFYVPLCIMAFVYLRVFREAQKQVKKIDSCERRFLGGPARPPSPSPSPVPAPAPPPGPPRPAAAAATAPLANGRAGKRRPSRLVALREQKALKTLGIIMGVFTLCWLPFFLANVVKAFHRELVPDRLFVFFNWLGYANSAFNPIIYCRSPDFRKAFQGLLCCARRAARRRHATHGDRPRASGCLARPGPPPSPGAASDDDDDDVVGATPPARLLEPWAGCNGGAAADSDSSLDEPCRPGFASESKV
How it was run: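 Single-concentration safety screen at 10 μM across a 47-target panel. GPCRs were run in antagonist mode and enzymes in inhibitor mode.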

[16] = Cmax in C57BL/6J mouse at 9.103 mg/kg, ip administered as single dose measured up to 24 hrs; assay type: ADME, organism-based; design: time < 24 hrs, dose 9.103 mg/kg, route ip; details: in vivo; how it was run: as §2
[17] = Tmax in C57BL/6J mouse at 9.103 mg/kg, ip administered as single dose measured up to 24 hrs; assay type: ADME, organism-based; details: in vivo; how it was run: as §2
[18] = Half life in C57BL/6J mouse at 9.103 mg/kg, ip administered as single dose measured up to 24 hrs; assay type: ADME, organism-based; details: in vivo; how it was run: as §2
[19] = Half life in C57BL/6J mouse at 0.711 mg/kg, iv administered as single dose measured up to 24 hrs; assay type: ADME, organism-based; details: in vivo; how it was run: as §1
[20] = Total clearance in C57BL/6J mouse at 0.711 mg/kg, iv administered as single dose measured up to 24 hrs; assay type: ADME, organism-based; details: in vivo; how it was run: as §1
[21] = MRT(0 to t) in Beagle dog at 26.76 mg/kg, iv administered as single dose measured up to 24 hrs; assay type: ADME, organism-based, Canis lupus familiaris; details: in vivo; how it was run: as §1
[22] = AUC(0 to t) in C57BL/6J mouse at 9.103 mg/kg, ip administered as single dose measured up to 24 hrs; assay type: ADME, organism-based; design: time < 24 hrs, dose 9.103 mg/kg, route ip; details: in vivo; how it was run: as §2
[23] = AUC(0 to t) in C57BL/6J mouse at 0.711 mg/kg, iv administered as single dose measured up to 24 hrs; assay type: ADME, organism-based; design: dose 0.711 mg/kg, time < 24 hrs, route iv; details: in vivo; how it was run: as §1
[24] = Toxicity in C57BL/6 mouse assessed as change in body weight at 250 mg/kg, ip administered as single dose and measured after 15 days (reference value: 23.5 to 24.2 g); assay type: organism-based; details: in vivo, 360 h, time 15 day; how it was run: as §3
[25] = Toxicity in C57BL/6 mouse assessed as change in liver weight at 100 mg/kg, ip administered as single dose and measured after 15 days (reference value: 1.2 to 1.3 g); assay type: organism-based; details: in vivo, 360 h, time 15 day; how it was run: as §3
[26] = Toxicity in C57BL/6 mouse assessed as change in kidney weight at 50 mg/kg, ip administered as single dose and measured after 15 days (reference value: 0.3 g); assay type: organism-based; details: in vivo, 360 h, time 15 day; how it was run: as §3
MCA-205 = experiment: Antitumour activity against mouse wild type MCA-205 cells implanted in C57BL/6 mouse assessed as decrease in tumour growth at 5 mg/kg,IT administered starting from day 7 post inoculation and thrice a week for 2 weeks; assay type: functional, organism-based
How it was run: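 MCA205 WT fibrosarcoma cells were inoculated subcutaneously into the right flank of female C57BL/6 mice. Dosing was 5 mg/kg intratumoral, three times per week for two weeks, starting day 7 post-inoculation; controls were untreated. Tumor area was recorded every 3–4 days, and tumor size was measured at killing. Analysis was by one-way ANOVA.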

Q: Which results are given for COc1ccc(-c2cc(=O)c3c(O)cc(OP(=O)([O-])[O-])c(-c4cc(-c5cc(=O)c6c(O)cc(OP(=O)([O-])[O-])cc6o5)ccc4OC)c3o2)cc1.[Na+].[Na+].[Na+].[Na+]?
A: AUC(0-t) at 24 h [1]: 655000 ng·h/mL; %AUCextra [2]: 1.3%; Activity [3]: 19.5 g; Activity [4]: 1 g; Activity [5]: 1 g; Activity [6]: 40%; Activity [7]: 20%; remaining at 0.75 h [8]: 82.3%; remaining at 0.75 h [9]: 72.4%; microsomal CLint [10]: 8 µL/min/mg; microsomal CLint [11]: 11 µL/min/mg; remaining at 2 h [12]: 98.1%; remaining at 2 h [13]: 94.1%; fraction unbound at 2 µM [14]: 0.017; Activity [15]: 35%; Cmax [16]: 2080 ng/mL; Tmax [17]: 5 min; half-life [18]: 48 min; half-life [19]: 66 min; clearance [20]: 133 mL/min/kg; MRT last at 24 h [21]: 228 min; AUC(0-t) at 24 h [22]: 982 ng·h/mL; AUC(0-t) at 24 h [23]: 88.8 ng·h/mL; Activity [24]: 19.1 g; Activity [25]: 1 g; Activity [26]: 0.3 g; Activity (MCA-205): Active
